# From PubChem
# Fh CTSL1 inh = blocks F. hepatica cathepsin L1 in PFM18AAP counter-screen | recombinant F. hepatica cathepsin L1, Z-Leu-Arg-MCA fluorescence | inhibition, % at 5.96 µM | 0.49% of 300,000 active | AID 1906;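 active = inhibition above the mean of all tested compounds plus 3 SD, set per screening campaign, cut at about 17% in these data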;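 note: 0% = plate median of test compound wells and 100% = 1 µM Z-Phe-Ala-diazomethylketone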
# FXIa inh 1536 = blocks human coagulation factor XIa protease activity. purified FXIa, Boc-Glu-Ala-Arg-AMC fluorogenic substrate. inhibition, % at 5 µM. AID 798. P03951. 0.14% of 220,000 active;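 active = inhibition of at least 40%; inactive = inhibition below 40%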;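 note: fluorescence of freed AMC excited at 355 nm; 0% = enzyme without compound and 100% = no enzyme blank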
# Target sequence (P03951 19-387 limits assumed): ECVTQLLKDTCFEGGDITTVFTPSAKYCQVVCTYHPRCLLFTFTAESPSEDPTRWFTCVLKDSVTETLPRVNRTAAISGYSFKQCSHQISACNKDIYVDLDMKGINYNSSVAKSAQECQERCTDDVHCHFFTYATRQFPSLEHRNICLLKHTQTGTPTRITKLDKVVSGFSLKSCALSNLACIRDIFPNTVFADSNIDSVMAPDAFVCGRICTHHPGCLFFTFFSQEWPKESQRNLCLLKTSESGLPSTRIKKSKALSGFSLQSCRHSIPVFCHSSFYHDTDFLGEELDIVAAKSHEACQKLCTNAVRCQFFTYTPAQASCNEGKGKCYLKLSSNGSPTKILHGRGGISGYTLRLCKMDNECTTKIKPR
# Target sequence (P03951 388-625 limits assumed): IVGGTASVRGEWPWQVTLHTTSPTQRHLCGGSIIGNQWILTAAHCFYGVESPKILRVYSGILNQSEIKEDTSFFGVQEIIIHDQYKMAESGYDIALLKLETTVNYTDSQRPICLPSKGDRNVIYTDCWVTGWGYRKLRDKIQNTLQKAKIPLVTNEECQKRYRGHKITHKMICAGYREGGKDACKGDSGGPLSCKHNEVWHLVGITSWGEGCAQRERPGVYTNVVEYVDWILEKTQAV
# thrombin 1536 = inhibitors of human thrombin | AID 1046 | alpha-thrombin, Boc-VPR-AMC fluorogenic substrate cleavage | P00734 | inhibition, % at 5 µM | 0.26% of 220,000 active;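 active = inhibition at or above 40%; inactive = inhibition below 40%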;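 note: 0% = enzyme with no compound and 100% = wells without enzyme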
#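 signal = AMC fluorescence, 355/460 nm | material = human alpha-thrombin enzyme | control set = enzyme without compound as high, wells lacking enzyme as low | times = reaction at room temperature | read-out basis = percent inhibition scaled between no-compound controls and no-enzyme blanks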
# Rce1 inh = inhibitors of yeast Ras-converting enzyme | yeast membranes, quenched prenylated peptide cleavage fluorescence | 0.27% of 290,000 active | calls only;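 active = fall in fluorescence gain of 50% or more versus controls, with final raw signal at or below 3038400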;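 note: plate controls were neutral control wells for no effect and wells lacking membranes for full effect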
# hK5 inh = blocks human kallikrein 5 protease activity; Q9Y337; recombinant hK5, fluorogenic AMC substrate cleavage; inhibition, % at 5 µM; 0.59% of 210,000 active;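 active = inhibition of 40% or more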;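 note: 0% = enzyme controls without compound and 100% = no-enzyme blanks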
# FXIIa inh = blocks human coagulation factor XIIa protease activity. purified FXIIa, Boc-QGR-AMC fluorogenic substrate, 2 h. P00748. inhibition, % at 5 µM. 0.3% of 220,000 active. AID 800; in the data active = inhibition above about 40%;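 note: 0% = enzyme with no compound and 100% = blank without enzyme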
# Starred values were filed as active, the others as inactive; i = inactive; · = not tested or not shown; + = active, no number. An excerpt weighted towards active compounds, which were near 1.4% of everything screened.
SMILES,Fh CTSL1 inh,FXIa inh 1536,thrombin 1536,Rce1 inh,hK5 inh,FXIIa inh
O=C(O)c1cccnc1SCc1cn2cc(Br)ccc2n1,4.1,-1.5,-12.8,i,-7.9,6.9
CC1=CC(=O)C(C(C)C)=C/C1=N/OS(=O)(=O)c1ccccc1,17.5*,-0.6,-1.6,i,-2.1,2.5
CC(=O)OC1c2ccccc2C(=O)N1Cc1ccccc1 (stereo unspecified),20.2*,5.0,2.2,i,-5.2,11.2
Cc1ccc(N(CC(=O)NCc2ccccc2)C(=O)c2csnn2)c(C)c1,0.4,·,·,i,·,·
Cc1c(C)c2ccc(OC(C)C(=O)NCCN3CCOCC3)c(C)c2oc1=O (stereo unspecified),-1.0,·,·,i,·,·
S=C(NCC1CCCO1)Nc1ccc(Nc2ccccc2)cc1 (stereo unspecified),-1.4,29.3,-3.1,i,40.1*,25.3
O=C(CC(c1ccc(F)cc1)c1ccco1)N1CCOCC1 (stereo unspecified),15.2,2.4,42.8*,i,58.7*,30.9
COc1ccc(CN(CCC(c2ccccc2)c2ccco2)C(=O)c2ccco2)cc1 (stereo unspecified),23.4*,5.8,-2.1,i,-10.3,4.8
CC1CCc2c(sc(NC(=O)c3ccccc3C(=O)O)c2C#N)C1 (stereo unspecified),-0.2,-4.0,-8.7,i,1.1,4.6
Cc1ccc(NC(=O)CC2S/C(=N/c3nccs3)N(C)C2=O)cc1C (stereo unspecified),40.8*,0.8,-0.1,i,-0.3,9.8
CC1CCN(S(=O)(=O)c2cc(F)ccc2CN2C(=O)c3cccnc3C2=O)CC1,-0.1,·,·,i,·,·
COc1ccc(CCNC(=O)c2cc(-c3ccccc3)c(N3CCOCC3)s2)c(OC)c1OC,2.8,·,·,i,·,·
CCOC(=O)Cn1c(=O)oc2cc(S(=O)(=O)NCCCc3ccccc3)ccc21,6.5,4.4,2.2,i,-8.6,11.8
CN(C)CCOC(=O)NCC12CC3CC(CC(C3)C1)C2,-5.5,-4.7,-14.8,i,-4.8,-5.3
Cc1nnc(SCc2nnc(-c3ccccc3Br)o2)n1-c1ccccc1,-1.1,-6.8,40.9*,i,-20.7,1.2
COc1ccc(CCNS(=O)(=O)c2ccc3c(c2)OCCO3)cc1OC,2.9,9.7,24.3,i,68.9*,27.2
CNC(=S)N1CCC(NC(=O)c2ccco2)CC1,1.1,44.0*,29.2,i,18.1,24.6
COCC(=O)n1nc(-c2ccccc2)nc1NCc1ccc(F)cc1,-5.0,5.6,90.4*,i,-7.7,12.5
CCOC(=O)c1c2c(n(C)c1C)C(=O)C(=O)c1ccc(Br)cc1-2,66.3*,·,·,i,·,·
S=C(NCC1CCCO1)Nc1cccc(Cl)c1 (stereo unspecified),3.9,-4.2,2.9,i,-3.2,4.0
Cc1ccc(S(=O)(=O)N2CCOCC2)cc1C(=O)NCc1ccc2c(c1)OCO2,1.0,-3.1,-6.7,i,-2.0,5.7
C=CCNC(=S)NNc1nc2c(c(=O)[nH]1)C1(CCCCC1)Cc1ccccc1-2,-2.7,-5.7,-6.3,·,-19.7,-7.5
Cc1ccccc1N1C(=O)CC(Nc2ccc3c(c2)OCO3)C1=O (stereo unspecified),0.7,-3.2,-3.2,i,1.4,·
Cc1csc(SC(C)c2nc3scc(-c4ccccc4)c3c(=O)[nH]2)n1 (stereo unspecified),-4.8,-2.0,-2.8,i,0.5,2.8
COc1ccc(CC(NC(C)=O)C(=O)NC2CCN(c3ncccc3[N+](=O)[O-])CC2)cc1 (stereo unspecified),5.0,-1.3,2.3,i,11.4,13.1
SMILES,Fh CTSL1 inh,FXIa inh 1536,thrombin 1536,Rce1 inh,hK5 inh,FXIIa inh
Cc1cccc(N/C(N)=N/c2nc(C(F)(F)F)cc(=O)[nH]2)c1C,4.9,6.5,-2.6,i,-12.6,15.8
CCc1cc(-c2[nH]ncc2-c2nc3ccccc3n2C)c(O)cc1O,7.0,74.7*,17.5,i,20.7,14.2
Cc1ccc(C(=O)Cn2ncsc2=N)cc1,61.9*,9.6,3.5,i,-7.0,23.0
Cc1cc(C)n(CC(=O)NC2CCCCC2C)c(=O)c1C#N (stereo unspecified),-1.3,·,·,+,·,·
Cc1nn(C)c(C)c1CCC(=O)O,0.7,-5.2,-12.6,i,-0.7,5.0
Fc1ccccc1SCc1nnc(-c2ccccc2Br)o1,-1.8,4.4,-5.2,i,-3.4,3.4
N#CCCn1cc(/C=C2\NC(=S)N(c3ccccc3)C2=O)c(-c2ccc(F)cc2)n1,4.8,0.8,-1.8,i,2.5,8.9
COc1cccc(OCC(O)CN2CCC(CN3C(=O)c4cccc5cccc(c45)C3=O)CC2)c1 (stereo unspecified),33.2*,-0.8,9.0,i,-2.6,9.6
Cc1cccc(N2CCN(C(=O)c3cc4c(=O)n(C)c5ccccc5c4n3C)CC2C)c1 (stereo unspecified),-2.9,7.0,24.7,i,41.2*,·
Cn1c(N)c(C#N)c2c(c1=S)COC(C)(C)C2,4.6,0.1,-11.2,i,-12.1,11.6
Cc1cc(C)cc(Nc2ccc(C(=O)O)cc2N)c1,0.5,5.2,-1.8,+,-54.8,10.8
Nn1c(SCC(=O)Nc2ccccc2F)nnc1-c1cccnc1,-0.2,-1.2,-3.9,i,-9.6,5.8
Cn1c(=O)c(C(=O)COc2ccc(F)cc2Cl)c(N)n(Cc2ccccc2)c1=O,31.3*,-5.7,-15.2,i,-5.1,2.1
COc1ccc(C2CC(c3cccs3)=NN2C(=O)CSc2nc3c(cnn3-c3ccccc3)c(=O)[nH]2)cc1 (stereo unspecified),6.8,10.7,6.0,i,-4.8,10.3
CCOC(=O)C1(Cc2ccccc2C)CCCN(C(=O)c2sccc2C)C1 (stereo unspecified),0.2,·,·,·,·,·
COc1ccc(C2C(C(C)=O)=C(O)C(=O)N2c2nc3ccccc3s2)cc1OC (stereo unspecified),10.3,-1.9,6.3,i,-5.4,4.6
Oc1ccc(/C=N/NC(=S)N2CCOCC2)cc1,16.7*,0.0,-2.3,i,-2.8,6.6
CCN(Cc1ccccc1)Cc1c(C)[nH]c2c(C)c(C)ccc2c1=O,47.5*,-0.1,-4.2,i,-25.2,0.5
COc1ccc(NC(=O)c2cn3c(nc4ccccc43)c(C#N)c2C)cc1,-1.4,-5.2,-6.7,+,-5.4,1.1
Nn1c(SCC(=O)N2CCc3ccccc3C2)nnc1-c1cccs1,0.2,19.3,17.3,i,52.4*,19.8
Cn1cc(/C=N/NC(N)=S)c2ccccc21,99.8*,1.3,-25.4,i,-2.5,-0.9
CCC(=O)n1nc(-c2ccccc2)nc1NCc1ccccc1,-0.5,0.3,·,i,-3.6,9.4
CCCCOC(=O)Sc1nc2ccccc2o1,3.3,2.2,46.3*,i,-50.1,12.8
O=C(NC(=S)Nn1cnnc1)c1cccc(Br)c1,-1.3,-11.7,-10.1,i,-21.6,-3.0
Cc1ccccc1C(=O)Nc1ccc(N(C)C)c2ccccc12,0.3,·,·,i,·,·
CCCCCCCC/C=C\CCCCCCCC(=O)O,6.4,0.9,0.8,i,0.5,8.9
